# Experimental data pooled from the literature.
# Compare with care: the assays were run in different laboratories.
# DPP4: Dipeptidyl peptidase 4 (DPP4, Homo sapiens, UniProt P27487)
# ENAH: Protein enabled homolog (ENAH, UniProt Q8N8S7)
# 1-deoxy-D-xylulose 5-phosphate reductoisomerase: 1-deoxy-D-xylulose 5-phosphate reductoisomerase (Mycobacterium tuberculosis, UniProt P9WNS1)
# pknB: Serine/threonine-protein kinase PknB (pknB, Mycobacterium tuberculosis, UniProt P9WI81)
Compound,target,assay,setting,endpoint,result
CC(C)[C@H](N)C(=O)N1CCC[C@H]1C(=O)N[C@H](C(=O)N1CCC[C@H]1C(=O)N[C@@H](CO)C(=O)O)C(C)C,DPP4,"enzyme activity, inhibitor, absorbance",pH 8,IC50,92.9 µM
CC(=O)N[C@@H](Cc1ccccc1Cl)C(=O)N1CCC[C@H]1C(=O)N1CCC[C@H]1C(=O)N1CCC[C@H]1C(=O)N1CCC[C@H]1C(=O)N[C@H](C(=O)N[C@@H](CCC(=O)O)C(=O)N[C@@H](CC(=O)O)C(=O)N[C@@H](CCC(=O)O)C(=O)N[C@@H](C)C(N)=O)[C@@H](C)O,ENAH,"binding, fluorescence",,Kd,3.5 µM
CC(=O)N(O)CCC(c1ccc2c(c1)OCO2)P(=O)(O)O (stereo not shown),1-deoxy-D-xylulose 5-phosphate reductoisomerase,"enzyme activity, inhibitor, absorbance",pH 7.5,IC50,1.5 µM
CC(C)(C)OC(=O)N1CCN(c2ccc(Nc3nccc(-c4ccccc4)n3)cc2C(F)(F)F)CC1,pknB,"cell-free assay, inhibitor",,Ki,> 5.9 µM
CC(C)C[C@H](NC(=O)[C@@H]1CCCN1C(=O)[C@@H](NC(=O)[C@@H]1CCCN1C(=O)[C@@H](N)C(C)C)C(C)C)C(=O)O,DPP4,"enzyme activity, inhibitor, absorbance",pH 8,IC50,130 µM
CC(=O)N(O)CCC(c1ccc(-c2cccnc2)cc1)P(=O)(O)O (stereo not shown),1-deoxy-D-xylulose 5-phosphate reductoisomerase,"enzyme activity, inhibitor, absorbance",pH 7.5,IC50,0.8 µM
COc1cccc(-c2ccnc(Nc3ccc(N4CCN(C(=O)OC(C)(C)C)CC4)c(C(F)(F)F)c3)n2)c1,pknB,"cell-free assay, inhibitor",,Ki,> 5.9 µM
CC(=O)N[C@@H](CO)C(=O)N[C@@H](Cc1ccccc1)C(=O)N[C@@H](CCC(=O)O)C(=O)N[C@@H](Cc1ccccc1)C(=O)N1CCC[C@H]1C(=O)N1CCC[C@H]1C(=O)N1CCC[C@H]1C(=O)N1CCC[C@H]1C(=O)N[C@H](C(=O)N[C@@H](CCC(=O)O)C(=O)N[C@@H](CC(=O)O)C(=O)N[C@@H](CCC(=O)O)C(=O)N[C@@H](CC(C)C)C(N)=O)[C@@H](C)O,ENAH,"binding, fluorescence",,Kd,13 µM
CC(=O)N(O)CCC(c1cc2ccccc2o1)P(=O)(O)O (stereo not shown),1-deoxy-D-xylulose 5-phosphate reductoisomerase,"enzyme activity, inhibitor, absorbance",pH 7.5,IC50,9.6 µM
CC(C)[C@H](N)C(=O)N1CCC[C@H]1C(=O)N[C@H](C(=O)N1CCC[C@H]1C(=O)N[C@@H](CCCCN)C(=O)O)C(C)C,DPP4,"enzyme activity, inhibitor, absorbance",pH 8,IC50,104 µM
